The text below walks through data of ChEMBL document CHEMBL1811767, “Quinoxalin-2(1H)-one derivatives as inhibitors against hepatitis C virus” (J Med Chem, 2011).

Data set [1] can be described thus: Cytotoxicity against human Huh7ET cells at 20 uM by CytoTox-one cell proliferation assay. The conditions noted are these: huh-7, 20 µM. It is filed as cell-based. In a few lines: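 Huh 7 ET replicon cells exposed to single 20 μM for 72 h in primary screen; viability by tetrazolium-based CytoTox-1 assay, reported as percent relative to control cells.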
In data set [2] the test system is Hepatitis C virus. Kind of data set: Antiviral activity against Hepatitis C virus infected in human Huh7ET cells assessed as inhibition of dicistronic viral RNA replication at 20 uM after 72 hrs by luciferase reporter gene assay. It is filed as functional, Hepacivirus hominis, Huh-7. On the set-up: scale not given: the % may be the effect or the level left. An outline of the steps:
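Primary screen at single 20 μM in replicon Huh 7 ET cells (5000/well, DMEM without G418, overnight seeding). After 72 h exposure, replicon luciferase measured with Steady-Glo. Value expressed as percent inhibition relative to control cells.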
In general terms: In a reporter assay the amount or activity of a reporter protein is the signal.

Data set [3] can be described thus: Selectivity index, ratio of IC50 for human Huh7ET cells to EC50 for Hepatitis C virus. It is filed as toxicity, cell-based, Huh-7. The conditions noted are these: read-out: Ratio IC50/EC50. An outline of the steps:
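SI taken as IC50 (CytoTox-1 viability, Huh 7 ET replicon cells, 72 h) divided by EC50 (replicon luciferase, same cells and exposure); each from four-replicate averages.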

The subject of data set [4] is Hepacivirus hominis. Kind of data set: Inhibition of Hepatitis C virus protease.
Data set [5] relates to Hepatitis C virus. Put plainly: Antiviral activity against Hepatitis C virus infected in human Huh7ET cells assessed as inhibition of dicistronic viral RNA replication after 72 hrs by luciferase reporter gene assay. The conditions noted are these: Huh-7, 72 h. It is filed as functional, organism-based, Hepacivirus hominis. An outline of the steps:
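HCV replicon Huh 7 ET cells seeded 5000/well in DMEM without G418 overnight; compounds dissolved in DMSO, diluted in DMEM, dose-response. After 72 h, replicon-derived luciferase read by Steady-Glo. Mean of four replicates; EC50 = concentration inhibiting HCV RNA replication by 50%.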

A short description of data set [6]: Cytotoxicity against human Huh7ET cells by CytoTox-one cell proliferation assay. It is filed as cell-based. As to conditions: Huh-7. In a few lines: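 Parallel plate of replicon Huh 7 ET cells (5000/well, DMEM without G418), compounds from DMSO stocks diluted in DMEM, 72 h. Viability by tetrazolium-based CytoTox-1 proliferation assay. Mean of four replicates; IC50 = concentration decreasing cell viability by 50%.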

Data set [7] deals with Hepacivirus hominis. Kind of data set: Inhibition of Hepatitis C virus NS5B polymerase.

Calls of active or inactive are those of the source. The calls are words filed in the database; no cut-off is given here.

`O=c1cnc2cc(OC3CCCCC3)c(Nc3nc(-c4ccccc4)cs3)cc2[nH]1`: the “Cell viability relative to control” value in data set [1] is 74.4%. Besides, the Activity in data set [2] came out at 4.9%.
As for `CCN(c1cc2ncc(=O)[nH]c2cc1Nc1nc(-c2ccccc2)cs1)C1CCCCC1`, the “Cell viability relative to control” value in data set [1] turned out to be 58%. In addition, the Activity in data set [2] amounted to 35%.
`O=c1cnc2cc(N3CCN(c4ccc(F)cc4)CC3)c(Nc3nc(-c4ccccc4)cs3)cc2[nH]1`: the “Cell viability relative to control” value in data set [1] worked out at 84.3%. The Activity in data set [2] is given as 35%.
Usually EC50 stands for the concentration needed to bring the measured effect to its halfway point. Usually IC50 stands for the concentration that inhibits the measured activity by half. For the compound `CN(c1cc2ncc(=O)[nH]c2cc1Nc1nc(-c2ccccc2)cs1)C1CCCCC1`, the selectivity ratio in data set [3] was found to be 37.4. The inhibition result in data set [4] and in data set [7] was “inactive” each time. The EC50 in data set [5] stood at 1.67 µM. Further, the IC50 in data set [6] was found to be 62.5 µM.
In the case of `O=c1cnc2cc(N3CCCCC3)c(Nc3nc(-c4ccccc4)cs3)cc2[nH]1`, in data set [1], the “Cell viability relative to control” value was determined as 35.1%. Further, in data set [2], the Activity is on record as 9%.
Regarding `CCOC(=O)C1CCN(c2cc3ncc(=O)[nH]c3cc2Nc2nc(-c3ccccc3)cs2)CC1`, the “Cell viability relative to control” value in data set [1] is given as 59.6%. The Activity in data set [2] is 37.6%.
For the compound `CN(c1cc2ncc(=O)[nH]c2cc1NC(=O)Nc1cccc2ccccc12)C1CCCCC1`, the selectivity ratio in data set [3] was determined as 0.5. Moreover, the EC50 in data set [5] was 9.84 µM. Besides, in data set [6], the IC50 came out at 5.33 µM.
For `CN(c1cc2ncc(=O)[nH]c2cc1NC(=S)NC(=O)c1cccc(C(F)(F)F)c1)C1CCCCC1`, in data set [3], the selectivity ratio was found to be 7.5. The EC50 in data set [5] was determined as 4.08 µM. In data set [6], this compound gave an IC50 of 31.5 µM.
In the same order, the values of `CN(c1cc2ncc(=O)[nH]c2cc1NC(=S)Nc1cccc2ccccc12)C1CCCCC1` are below 2.2, above 20 µM and 43.6 µM.
For `CN(c1cc2c(cc1Nc1nc(-c3ccccc3)cs1)NC(=O)C1CCCCN21)C1CCCCC1` (stereo not given), the selectivity ratio in data set [3] was 9.27. Moreover, in data set [5], the EC50 was 1.19 µM. Besides, 11 µM corresponded to half-maximal inhibition in data set [6] (IC50).
Consider `COc1ccc(-c2csc(Nc3cc4[nH]c(=O)cnc4cc3N(C)C3CCCCC3)n2)cc1`, for which the selectivity ratio in data set [3] is below 0.75. The concentration for a half-maximal effect (EC50) in data set [5] is above 20 µM. Also, the IC50 in data set [6] is 15 µM.
